A selection: hits, their analogues and other compounds. The true share with any hit is near 2.9%.
OX1R antag-1: antagonists of human orexin 1 receptor (OX1R); inhibition, % at 6.6 µM; Orexin/Hypocretin receptor type 1 (Homo sapiens), O43613; OX1R-expressing cells, FRET antagonist read-out; hit rate 1.8% among 330,000; in the data active means inhibition mostly above about 38%, no sharp cut-off; inactive means mostly below about 40%;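 further: 0% = agonist challenge alone and 100% = reference antagonist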
Target sequence (O43613 whole entry, looked up): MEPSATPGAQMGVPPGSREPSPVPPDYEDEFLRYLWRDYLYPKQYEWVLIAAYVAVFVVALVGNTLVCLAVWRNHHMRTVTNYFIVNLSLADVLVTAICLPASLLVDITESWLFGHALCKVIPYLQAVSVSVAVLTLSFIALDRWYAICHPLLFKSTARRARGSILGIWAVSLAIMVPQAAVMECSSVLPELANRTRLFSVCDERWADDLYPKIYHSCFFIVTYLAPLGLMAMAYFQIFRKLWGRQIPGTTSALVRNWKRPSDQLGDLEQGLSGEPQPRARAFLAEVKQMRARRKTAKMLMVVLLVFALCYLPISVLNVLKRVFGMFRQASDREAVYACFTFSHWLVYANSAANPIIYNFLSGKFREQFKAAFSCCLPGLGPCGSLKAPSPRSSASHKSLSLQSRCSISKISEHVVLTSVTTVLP
CHO-K1 Ca PAM: nonselective calcium activators in parental CHO-K1 cells, primary screen, counter-screen for M1 PAM project, cell-based, Fluo-8 calcium fluorescence, full deck, 1536-well. ATP EC20; 0% at ATP EC20, 100% at ATP max. activation, % at 3 µM. hit rate 0.02% among 360,000. AID 602247, 2012;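 active means activation above the run cutoff, the mean activation of all test compounds plus 3 SD, cut at about 40% in these data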;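 further: peak over basal fluorescence ratio in a 140 s read after ATP addition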
CHO-K1 Ca ag: counter-screen for M1 agonists: effect in parental CHO-K1 cells; hit rate 0.48% among 360,000; Fluo-8 calcium fluorescence; scaled to maximal ATP response, vehicle zero; activation, % at 3 µM; in the data active means activation above about 15%;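 further: untransfected CHO-K1 host cells lacking M1 receptor as counterscreen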
CHO parental Ca: ATP-evoked calcium signal inhibitors, parental CHO, primary screen, counter-screen for OX1R antagonist project, cell-based, fluorescence, Fluo-8 calcium dye | parental CHO-K1, ATP-induced calcium, Fluo-8 fluorescence | inhibition, % at 5.6 µM | hit rate 0.63% among 330,000 | AID 463079, 2010;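 active means inhibition above that plate's mean sample inhibition plus 3 SD, cut at about 26% in these data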;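 further: 0% = ATP-challenged DMSO wells and 100% = DMSO wells without ATP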
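Material: Parental CHO cells | Reagent: ATP | Compound dosing: Single nominal dose of 5.6 µM per compound | Detection: Intracellular calcium via Fluo-8 no-wash fluorescent dye | Read-out: % inhibition of ATP-induced calcium mobilization | Benchmarks: Low control ATP plus DMSO, high control DMSO only | Replicates: Singlicate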
CHO-K1 Ca antag: counter-screen for M1 antagonists: effect in parental CHO-K1 cells; ATP-induced calcium, Fluo-8 fluorescence; inhibition, % at 3 µM; hit rate 0.6% among 360,000; AID 602250;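 active means inhibition above a per-plate cutoff, the plate's mean sample inhibition plus 3 SD, cut at about 24% in these data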;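 further: 0% = DMSO plus EC80 ATP and 100% = DMSO alone without ATP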
OX1R antag-2: OX1R (HCRTR1) antagonists, primary screen, fluorescence, CHO/OX1R cells, Fluo-8 calcium, orexin A; Orexin/Hypocretin receptor type 1 (Homo sapiens), O43613; Fluo-8 calcium fluorescence; inhibition, % at 5 µM; hit rate 0.43% among 330,000; AID 434989, 2010;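 active means inhibition above its plate's threshold, mean inhibition of all tested compounds on the plate plus 3 SD, cut at about 37% in these data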;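 further: 0% = orexin A challenge wells and 100% = SB-334867-A antagonist wells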
OX1R HTRF conf: OX1R (HCRTR1) antagonists, confirmation, cell-based, HTRF. AID 492964, 2010. hit rate 49% among 1,800. OX1R-expressing cells, HTRF antagonist assay. shares compounds with OX1R antag-1. inhibition, % at 6.6 µM; in the data active means inhibition above about 55%;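 further: CHO cells expressing OX1R stimulated with orexin A at about EC80; 0% = agonist challenge alone and 100% = reference antagonist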
CHO-K1 HTRF cnt: signal inhibition in parental CHO-K1 cells, counter-screen for OX1R antagonist project, cell-based, HTRF | shares compounds with OX1R antag-1 | HTRF counterscreen | inhibition, % at 6.6 µM | AID 493232, 2011 | hit rate 48% among 1,800; in the data active means inhibition above about 17%;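 further: 0% = agonist challenge with vehicle and 100% = vehicle alone without agonist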
Starred values were filed as active, the others as inactive; nt = no result shown.

SMILES | OX1R antag-1 | CHO-K1 Ca PAM | CHO-K1 Ca ag | CHO parental Ca | CHO-K1 Ca antag | OX1R antag-2 | OX1R HTRF conf | CHO-K1 HTRF cnt
CN(C)C(=O)c1ccc(Nc2nc(-c3cccs3)nc3ccccc23)cc1 | 39.7 | -2.3 | 5.0 | 8.6 | 17.6 | -22.9 | nt | nt
COc1ccc(OC)c(NC(=O)C23CCC(C)(C(=O)C2)C3(C)C)c1 (stereo not drawn) | 14.6 | -0.4 | 0.4 | -14.5 | 2.6 | -14.8 | nt | nt
CN(C(=O)COC(=O)CNC(=O)c1ccc2ccccc2c1)c1c(N)n(Cc2ccccc2)c(=O)[nH]c1=O | 17.9 | 18.0 | 0.9 | 0.5 | -8.2 | 11.2 | nt | nt
N#CC1=C(N)Oc2cc(O)ccc2C1c1ccncc1 (stereo not drawn) | 110.8* | 8.6 | 0.2 | -7.8 | 6.9 | 2.1 | 13.0 | -6.4
Nc1c(C(=O)O)ccc2c1C(=O)c1ccccc1C2=O | 107.1* | 15.7 | 7.6 | 7.4 | 6.4 | 2.7 | 39.1 | 28.8*
CCc1cccc(C)c1NC(=O)COC(=O)Cn1c(C)csc1=O | 30.2 | -21.1 | -0.1 | -18.7 | 13.2 | -29.8 | nt | nt
Cc1c(-n2cc(C(=O)c3cc(F)ccc3O)cc(C#N)c2=O)c(=O)n(-c2ccccc2)n1C | 18.8 | 18.4 | 3.5 | -20.3 | -2.9 | -24.5 | nt | nt
CN(CCO)c1ccc([N+](=O)[O-])cc1C(=O)O | 80.4* | 24.4 | 0.3 | 2.3 | -17.3 | 0.9 | 21.4 | 25.1*
O=C(Nc1ncccn1)c1cc([N+](=O)[O-])cc([N+](=O)[O-])c1 | 107.0* | 30.1 | 0.9 | 3.8 | -14.0 | -2.2 | 58.3* | 72.3*
CC1CCCCC1NC(=O)CN(C)S(=O)(=O)c1cccc2nsnc12 (stereo not drawn) | 83.9* | 2.9 | 1.4 | -4.1 | 0.8 | -20.3 | 28.8 | 24.4*
COc1ccc(CC(=O)NC2CC(C)(C)NC(C)(C)C2)cc1OC | -8.0 | -7.7 | 0.3 | -6.8 | 0.4 | -10.1 | nt | nt
CC(=O)Oc1cccc2c1C(=O)c1c(OC(C)=O)cc(C(=O)O)cc1C2=O | 95.1* | 8.8 | 1.7 | 4.8 | 6.4 | -7.3 | 56.0* | 112.2*
O=C(COc1ccc(Br)cc1)Nc1ccccc1C(=O)N1CCOCC1 | 22.6 | -2.2 | 3.3 | -11.2 | 2.9 | -4.5 | nt | nt
O=C(c1cc(C(=O)N2CCOCC2)c2nc3ccccc3n2c1)c1cc(Cl)cc(Cl)c1O | 12.0 | 21.5 | 3.2 | 0.9 | -13.0 | -19.3 | nt | nt
Cc1cc(C)nc(NC(=O)c2cc([N+](=O)[O-])cc([N+](=O)[O-])c2)n1 | 111.4* | -5.0 | -0.2 | -4.5 | 8.6 | -4.5 | 44.4 | 68.3*
COc1ccc(C/C(N)=N/OC(C)=O)cc1OC | 6.2 | 24.1 | 0.8 | 0.1 | -10.5 | -5.8 | nt | nt
Cc1cccn2cc(-c3cccc(NC(=O)c4cccs4)c3)nc12 | 111.1* | -1.1 | 1.9 | -23.5 | 4.1 | -4.3 | 92.8* | -0.8
O=[N+]([O-])c1cnccc1Nc1ccc(F)cc1 | 127.2* | 21.3 | 0.1 | 5.8 | -9.4 | -16.0 | 36.5 | 33.4*
CC(=O)Nc1ccc2c3c(cccc13)C(=O)N(c1ccccc1)C2=O | 109.6* | 7.5 | 0.1 | 1.3 | -10.1 | -13.5 | 40.9 | 63.4*
CCOc1ccccc1N(CC(=O)NCCSc1ccccn1)S(=O)(=O)c1ccccc1 | 79.9* | 10.5 | 5.5 | -37.1 | -6.5 | 15.7 | 77.3* | 8.0
Cc1ccc(-c2ccccc2NC(=O)CS(=O)CC(=O)Nc2ccc(C)c(Cl)c2)o1 (stereo not drawn) | 81.7* | 2.8 | 1.7 | 6.2 | 5.3 | 11.3 | 42.9 | 6.8
Cc1[nH]c2ccccc2c1/C=N/NC(=O)c1cccc(F)c1 | 13.1 | 8.4 | 0.7 | 6.3 | -6.4 | -13.6 | nt | nt
COc1ccc(Nc2ncnc3c2oc2ccccc23)cc1 | 82.8* | 28.4 | 0.9 | -9.2 | -16.4 | -8.3 | 61.6* | 10.8
O=[N+]([O-])c1ccc2c(c1N1CCCCC1)=NC1(CCCCC1)[N+]=2[O-] | 77.0* | 12.9 | 0.8 | -7.8 | -7.3 | -28.7 | 49.4 | 77.3*
